Active and inactive are the calls of the source. The calls are words filed in the database; no cut-off is given here.
What was measured:
[1] = molecular target: T1, Cystathionine beta-synthase (Homo sapiens, UniProt P35520); assay: Inhibition of full-length GST-fused human CBS assessed as reduction in H2S production using 2 mM […] as substrate preincubated for 3 mins followed by substrate addition
T1 sequence (P35520 whole entry): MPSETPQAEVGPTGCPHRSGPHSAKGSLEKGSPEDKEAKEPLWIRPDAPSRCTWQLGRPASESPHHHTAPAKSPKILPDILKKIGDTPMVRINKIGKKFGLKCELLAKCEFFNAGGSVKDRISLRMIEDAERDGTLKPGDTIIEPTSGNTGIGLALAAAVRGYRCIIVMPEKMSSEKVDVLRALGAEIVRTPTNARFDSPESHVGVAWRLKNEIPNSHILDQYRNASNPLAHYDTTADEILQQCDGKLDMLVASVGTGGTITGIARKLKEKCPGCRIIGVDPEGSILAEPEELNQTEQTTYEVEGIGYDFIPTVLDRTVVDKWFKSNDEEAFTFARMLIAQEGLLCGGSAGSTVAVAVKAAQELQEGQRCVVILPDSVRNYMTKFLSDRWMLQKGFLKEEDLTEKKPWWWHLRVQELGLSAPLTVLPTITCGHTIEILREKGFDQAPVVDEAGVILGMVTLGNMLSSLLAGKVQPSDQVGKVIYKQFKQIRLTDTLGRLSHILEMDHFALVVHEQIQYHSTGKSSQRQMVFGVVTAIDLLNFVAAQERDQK
Summary of the method: (§1)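 Lead sulfide H2S assay on purified human CBS (5 μg, wild-type or alanine mutant) in 200 μL of 50 mM HEPES pH 7.4 with 5% DMSO and 0.4 mM lead nitrate. Enzyme and 2 mM homocysteine preincubated 3 min at 37 °C, then 2 mM cysteine added. Lead sulfide read at 390 nm (ε 5500 M−1 cm−1). Activity is relative to a DMSO control, mean ± SD (n = 3). The detergent test included 0.01% Triton X-100.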

[2] = molecular target: T2, Cystathionine beta-synthase (Homo sapiens) (UniProt P35520); assay: Non-competitive inhibition of full-length GST-fused human CBS using […] as substrate by Lineweaver-burk plot analysis
T2 sequence (whole entry): T1 sequence (P35520 whole entry)

HT-29 [3] = assay: Antiproliferative activity against human HT-29 cells after 24 hrs by CCK8 assay; format: functional, cell-based; settings: HT-29, 24 h
Summary of the method: (§2)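 HT29 cells grown in DMEM with 10% FBS and 1% penicillin–streptomycin, 37 °C, 5% CO2. Seeded at 1 × 10^4 cells/well, cultured 24 h, then exposed to varying compound concentrations for 24 h. CCK-8 added for 2 h at 37 °C and OD450 read. Viability expressed as % of untreated medium control. IC50 fitted from means ± SD (n = 4). Knockdown cells were transfected with CBS siRNA for 48 h beforehand.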

HT-29 [4] = assay: Antiproliferative activity against human HT-29 cells harboring CBS SiRNA after 24 hrs by CCK8 assay; format: functional, cell-based; settings: HT-29, 24 h; summary of the method: as §2
Mus musculus [5] = assay: Toxicity in BALB/c nude mouse xenografted with human HT-29 cells assessed as effect on body weight at 10 mg/kg, sc administered once daily for 6 days followed by 1 day interval and subsequent dosing for 6 days; format: organism-based; settings: in vivo
Summary of the method: (§3)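 Male BALB/c nude mice, five weeks old, given s.c. HT29 cells (100 μL of 1 × 10^7 cells/mL) in the right armpit. Randomized when tumours reached about 100 mm3. Daily s.c. dosing at 3 or 10 mg/kg/d, vehicle 1% DMSO with 0.5% carboxymethylcellulose in PBS, 6 d on and 1 d off, 12 treatments in total, n = 6. Tumour volume by calipers (0.5 × L × W²) and body weight monitored. Tumours excised and weighed on day 28.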

HT-29 [6] = assay: Antitumor activity against human HT-29 cells xenografted in BALB/c nude mouse assessed as tumor growth inhibition at 10 mg/kg, sc administered once daily for 6 days followed by 1 day interval and subsequent dosing for 6 days; format: functional, organism-based; summary of the method: as §3
HT-29 [7] = assay: Antitumor activity against human HT-29 cells xenografted in BALB/c nude mouse assessed as reduction in tumor weight at 10 mg/kg, sc administered once daily for 6 days followed by 1 day interval and subsequent dosing for 6 days relative to control; format: functional; parameters: scale not given: the % may be the effect or the level left; summary of the method: as §3
[8] = molecular target: T2, Cystathionine beta-synthase (Homo sapiens); assay: Competitive inhibition of full-length GST-fused human CBS up to 10 uM using […] as substrate by Lineweaver-burk plot analysis
[9] = molecular target: T1, Cystathionine beta-synthase; assay: Inhibition of full-length GST-fused human CBS assessed as reduction in H2S production using 20 mM […] as substrate preincubated for 3 mins followed by substrate addition
Summary of the method: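 Same lead sulfide H2S assay on purified human wild-type CBS (5 μg, 50 mM HEPES pH 7.4, 5% DMSO, 0.4 mM lead nitrate, 37 °C), with cysteine raised to 20 mM and homocysteine kept at 2 mM. Lead sulfide read at 390 nm.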

[10] = molecular target: T1, Cystathionine beta-synthase; assay: Inhibition of full-length GST-fused human CBS assessed as reduction in H2S production using […] as substrate preincubated for 3 mins followed by substrate addition measured in presence of Triton X-100; summary of the method: as §1
[11] = molecular target: Cystathionine beta-synthase (Homo sapiens, UniProt P35520, T193A); assay: Inhibition of human CBS T193A mutant assessed as reduction in H2S production using […] as substrate preincubated for 3 mins followed by substrate addition; summary of the method: as §1
[12] = molecular target: Cystathionine beta-synthase (Homo sapiens, UniProt P35520, N194A); assay: Inhibition of human CBS N194A mutant assessed as reduction in H2S production using 2 mM […] as substrate preincubated for 3 mins followed by substrate addition; summary of the method: as §1
[13] = molecular target: Cystathionine beta-synthase (Homo sapiens, UniProt P35520, H203A); assay: Inhibition of human CBS H203A mutant assessed as reduction in H2S production using […] preincubated for 3 mins followed by substrate addition; summary of the method: as §1
[14] = molecular target: Cystathionine beta-synthase (Homo sapiens, UniProt P35520, Y223A); assay: Inhibition of human CBS Y223A mutant assessed as reduction in H2S production using 2 mM […] as substrate preincubated for 3 mins followed by substrate addition; summary of the method: as §1
[15] = molecular target: Cystathionine beta-synthase (Homo sapiens, UniProt P35520, Y308A); assay: Inhibition of human CBS Y308A mutant assessed as reduction in H2S production using 2 mM […] as substrate preincubated for 3 mins followed by substrate addition; summary of the method: as §1
Homo sapiens [16] = species: Homo sapiens; assay: Selectivity ratio of IC50 for human CBS H203A mutant to IC50 for full-length GST-fused human CBS
Homo sapiens [17] = species: Homo sapiens; assay: Selectivity ratio of IC50 for human CBS Y308A mutant to IC50 for full-length GST-fused human CBS
[18] = Selectivity ratio of IC50 for human HT-29 cells harboring CBS SiRNA to IC50 for human HT-29 cells; format: functional
HT-29 [19] = assay: Induction of apoptosis in human HT-29 cells at 0.5 uM after 24 hrs by Annexin V-FITC/propidium iodide staining based flow cytometry relative to control; format: functional
Summary of the method: (§4)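 HT29 cells seeded at 5 × 10^5 per well and treated 24 h with 0.5, 1 or 2 μM compound. Cells trypsinized, washed in cold PBS, stained with FITC–Annexin V and PI for 15 min in the dark at room temperature. 10 000 cells analysed by flow cytometry. Annexin V-positive percentage reported as mean ± SD of three independent experiments.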

HT-29 [20] = assay: Induction of apoptosis in human HT-29 cells at 1 uM after 24 hrs by Annexin V-FITC/propidium iodide staining based flow cytometry relative to control; format: functional; summary of the method: as §4
HT-29 [21] = assay: Induction of apoptosis in human HT-29 cells at 2 uM after 24 hrs by Annexin V-FITC/propidium iodide staining based flow cytometry relative to control; format: functional; summary of the method: as §4
HT-29 [22] = assay: Induction of apoptosis in human HT-29 cells after 24 hrs by Annexin V-FITC/propidium iodide staining based flow cytometry; format: functional, cell-based; summary of the method: as §4
Mus musculus [23] = assay: Toxicity in BALB/c nude mouse xenografted with human HT-29 cells assessed as effect on body weight at 3 to 10 mg/kg, sc administered once daily for 6 days followed by 1 day interval and subsequent dosing for 6 days; format: organism-based; settings: in vivo; summary of the method: as §3
HT-29 [24] = assay: Antitumor activity against human HT-29 cells xenografted in sc dosed BALB/c nude mouse assessed as tumor growth inhibition administered once daily for 6 days followed by 1 day interval and subsequent dosing for 6 days; format: functional, organism-based; summary of the method: as §3

Cystathionine beta-synthase (Homo sapiens, UniProt P35520, H203A), sequence (P35520 whole entry H203A): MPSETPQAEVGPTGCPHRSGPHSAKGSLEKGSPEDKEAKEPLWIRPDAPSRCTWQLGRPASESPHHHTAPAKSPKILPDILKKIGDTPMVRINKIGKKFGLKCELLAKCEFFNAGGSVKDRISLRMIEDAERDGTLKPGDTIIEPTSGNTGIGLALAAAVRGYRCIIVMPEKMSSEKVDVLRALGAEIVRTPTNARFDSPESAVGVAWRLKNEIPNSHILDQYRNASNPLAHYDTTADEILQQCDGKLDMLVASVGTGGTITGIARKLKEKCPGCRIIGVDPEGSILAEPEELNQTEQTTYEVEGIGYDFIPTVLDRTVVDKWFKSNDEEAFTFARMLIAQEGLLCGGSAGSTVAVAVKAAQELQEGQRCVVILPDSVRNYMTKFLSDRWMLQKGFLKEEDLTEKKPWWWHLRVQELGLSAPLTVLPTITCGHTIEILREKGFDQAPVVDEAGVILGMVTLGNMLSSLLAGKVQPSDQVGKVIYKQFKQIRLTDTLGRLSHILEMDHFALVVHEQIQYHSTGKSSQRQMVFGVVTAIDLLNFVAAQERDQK
Cystathionine beta-synthase (Homo sapiens, UniProt P35520, Y223A), sequence (P35520 whole entry Y223A): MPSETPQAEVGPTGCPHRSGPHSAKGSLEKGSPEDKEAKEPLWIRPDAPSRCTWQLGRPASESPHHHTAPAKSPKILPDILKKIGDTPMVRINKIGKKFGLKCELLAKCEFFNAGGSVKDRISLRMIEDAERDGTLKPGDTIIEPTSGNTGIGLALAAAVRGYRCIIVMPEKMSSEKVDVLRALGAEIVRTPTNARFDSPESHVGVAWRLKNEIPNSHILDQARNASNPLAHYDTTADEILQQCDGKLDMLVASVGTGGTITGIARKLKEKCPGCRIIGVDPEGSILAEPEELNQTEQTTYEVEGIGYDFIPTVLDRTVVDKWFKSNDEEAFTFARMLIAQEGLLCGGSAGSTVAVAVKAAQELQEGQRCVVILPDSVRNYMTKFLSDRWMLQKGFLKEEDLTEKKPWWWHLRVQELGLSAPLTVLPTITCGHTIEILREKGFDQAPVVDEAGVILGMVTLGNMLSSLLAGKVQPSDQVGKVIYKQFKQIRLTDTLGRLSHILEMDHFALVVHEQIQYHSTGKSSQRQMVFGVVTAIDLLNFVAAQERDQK
Cystathionine beta-synthase (Homo sapiens, UniProt P35520, Y308A), sequence (P35520 whole entry Y308A, the tested form may be a part): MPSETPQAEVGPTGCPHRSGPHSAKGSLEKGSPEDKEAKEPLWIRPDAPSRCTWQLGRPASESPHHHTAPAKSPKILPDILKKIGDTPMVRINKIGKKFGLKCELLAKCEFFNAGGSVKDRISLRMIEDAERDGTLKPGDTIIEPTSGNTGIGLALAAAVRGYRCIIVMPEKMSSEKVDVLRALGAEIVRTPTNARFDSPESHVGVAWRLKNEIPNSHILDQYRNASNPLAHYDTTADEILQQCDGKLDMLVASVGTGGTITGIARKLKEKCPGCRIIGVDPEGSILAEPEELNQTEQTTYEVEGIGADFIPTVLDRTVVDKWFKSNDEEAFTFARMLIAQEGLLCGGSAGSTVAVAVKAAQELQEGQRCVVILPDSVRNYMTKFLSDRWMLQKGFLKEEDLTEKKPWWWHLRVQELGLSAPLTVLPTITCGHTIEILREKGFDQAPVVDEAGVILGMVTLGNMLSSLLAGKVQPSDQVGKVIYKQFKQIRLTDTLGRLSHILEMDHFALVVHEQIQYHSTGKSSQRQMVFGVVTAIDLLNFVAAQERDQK
Cystathionine beta-synthase (Homo sapiens, UniProt P35520, N194A), sequence (P35520 whole entry N194A): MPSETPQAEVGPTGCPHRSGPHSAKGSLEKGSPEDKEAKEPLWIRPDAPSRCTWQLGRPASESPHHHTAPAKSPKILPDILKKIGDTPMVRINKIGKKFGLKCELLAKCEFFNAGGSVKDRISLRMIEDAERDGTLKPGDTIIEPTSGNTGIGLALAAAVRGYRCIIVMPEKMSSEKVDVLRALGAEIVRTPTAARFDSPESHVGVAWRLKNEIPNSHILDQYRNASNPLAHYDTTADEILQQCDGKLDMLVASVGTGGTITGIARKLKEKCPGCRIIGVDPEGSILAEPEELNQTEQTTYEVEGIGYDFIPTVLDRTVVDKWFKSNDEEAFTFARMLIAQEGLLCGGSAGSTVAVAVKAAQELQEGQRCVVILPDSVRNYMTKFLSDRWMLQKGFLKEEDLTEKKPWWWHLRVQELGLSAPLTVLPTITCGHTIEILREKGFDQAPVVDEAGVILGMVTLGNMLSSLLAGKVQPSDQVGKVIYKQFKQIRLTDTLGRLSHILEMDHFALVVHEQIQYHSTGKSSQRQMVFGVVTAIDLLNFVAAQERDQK
Cystathionine beta-synthase (Homo sapiens, UniProt P35520, T193A), sequence (P35520 whole entry T193A): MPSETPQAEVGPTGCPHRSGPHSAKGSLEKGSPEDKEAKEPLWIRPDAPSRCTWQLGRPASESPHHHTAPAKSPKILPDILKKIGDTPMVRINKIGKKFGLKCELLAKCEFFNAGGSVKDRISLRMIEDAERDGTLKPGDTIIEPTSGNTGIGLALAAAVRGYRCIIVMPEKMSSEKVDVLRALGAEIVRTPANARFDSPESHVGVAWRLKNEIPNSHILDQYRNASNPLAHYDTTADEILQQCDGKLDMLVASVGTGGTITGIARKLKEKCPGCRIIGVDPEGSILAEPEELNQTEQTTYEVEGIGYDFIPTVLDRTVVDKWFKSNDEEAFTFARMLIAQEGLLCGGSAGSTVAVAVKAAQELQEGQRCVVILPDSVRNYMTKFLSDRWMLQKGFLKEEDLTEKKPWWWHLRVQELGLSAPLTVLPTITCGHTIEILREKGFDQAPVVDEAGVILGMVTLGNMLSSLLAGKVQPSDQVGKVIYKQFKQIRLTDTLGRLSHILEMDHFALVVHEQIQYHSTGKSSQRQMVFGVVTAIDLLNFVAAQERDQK

NOCC(=O)O [CARBOXYMETHOXYLAMINE]
IC50 [1]: 7.5 µM
inhibition [2]: Active
IC50 (HT-29 [3]): 159 µM
IC50 (HT-29 [4]): 287 µM
Activity (Mus musculus [5]): Non-Toxic
TGI (HT-29 [6]): Active
Activity (HT-29 [7]): 44%

COc1ccc([C@H]2Oc3cc(O)cc(O)c3C(=O)[C@@H]2[C@H]2C(=O)c3c(O)cc(O)cc3O[C@@H]2c2ccc(O)cc2)cc1 [SIKOKIANIN C]
inhibition [8]: Active
IC50 [1]: 0.9 µM
IC50 [9]: 5.5 µM
IC50 [10]: 1.4 µM
IC50 [11]: 11.2 µM
IC50 [12]: 18.7 µM
IC50 [13]: 43 µM
IC50 [14]: 16.9 µM
IC50 [15]: 24 µM
Ratio IC50 (Homo sapiens [16]): 48
Ratio IC50 (Homo sapiens [17]): 27
IC50 (HT-29 [3]): 1.6 µM
IC50 (HT-29 [4]): 4.7 µM
Ratio IC50 [18]: 3
Activity (HT-29 [19]): 17.1%
Activity (HT-29 [20]): 22%
Activity (HT-29 [21]): 31.5%
Activity (HT-29 [22]): Dose-dependent effect
Activity (Mus musculus [23]): Non-Toxic
Activity (HT-29 [24]): Dose-dependent effect
Activity (HT-29 [7]): 46%
